Source: ChEMBL document CHEMBL3286172, “Exploring the role of 2-chloro-6-fluoro substitution in 2-alkylthio-6-benzyl-5-alkylpyrimidin-4(3H)-ones: effects in HIV-1-infected cells and in HIV-1 reverse transcriptase enzymes” (J Med Chem, 2014)

Legend:
[1] = tested on: Human immunodeficiency virus 1; experiment: Antiviral activity against HIV-1 harboring NNTRI-resistant reverse transcriptase K103N mutant infected in human MT4 cells assessed as inhibition of virus-induced cytopathic effect by MTT method; format: functional, organism-based; conditions: Human immunodeficiency virus 1, MT4
[2] = Cytotoxicity against human MT4 cells assessed as induction of cell death by MTT method; format: cell-based
Method in brief: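 Mock-infected MT-4 cells exposed to a range of drug concentrations. Viability read by MTT colorimetry at day 5. […] Top concentration was limited where compound precipitated in the culture medium. Means of at least two experiments.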

[3] = tested on: Human immunodeficiency virus 1; experiment: Antiviral activity against wild type HIV-1 NL4-3 infected in human MT4 cells assessed as inhibition of virus-induced cytopathic effect by MTT method; format: functional, organism-based; conditions: Human immunodeficiency virus 1, NL4-3, MT4
Method in brief: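 MT-4 lymphoid cells infected with wild-type HIV-1 NL4-3 while exposed to a range of drug concentrations. Viable cells counted by tetrazolium (MTT) colorimetry at day 5 post-infection. Means of at least two experiments.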

[4] = tested on: Human immunodeficiency virus 1; experiment: Antiviral activity against HIV-1 harboring NNTRI-resistant reverse transcriptase Y188L mutant infected in human MT4 cells assessed as inhibition of virus-induced cytopathic effect by MTT method; format: functional, organism-based; conditions: Human immunodeficiency virus 1, MT4
Method in brief: (§1)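 MT-4 lymphoid cells infected with HIV-1 carrying RT K103N, Y181C or Y188L, with a range of drug concentrations present. Viable cells counted by MTT colorimetric assay at day 5 post-infection. […] Highest concentration tested was limited by precipitation in culture medium. Means of at least two experiments.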

[5] = tested on: Human immunodeficiency virus type 1 reverse transcriptase (Human immunodeficiency virus 1), Q72547 [K103N]
[6] = tested on: Human immunodeficiency virus 1; experiment: Antiviral activity against HIV-1 harboring NNTRI-resistant reverse transcriptase Y181C mutant infected in human MT4 cells assessed as inhibition of virus-induced cytopathic effect by MTT method; format: functional, organism-based; conditions: Human immunodeficiency virus 1, MT4; method in brief: as §1
[7] = tested on: Human immunodeficiency virus type 1 reverse transcriptase (Human immunodeficiency virus 1), Q72547 [L100I]
[8] = target: Human immunodeficiency virus type 1 reverse transcriptase (Human immunodeficiency virus 1) (UniProt Q72547)
[9] = Selectivity index, ratio of CC50 for human MT4 cells to EC50 for wild type HIV-1 NL4-3 infected in human MT4 cells; format: toxicity, cell-based; conditions: read-out: Ratio CC50/EC50
Method in brief: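 Ratio of CC50 to EC50, both from MTT readings in MT-4 cells at day 5. CC50 was taken in mock-infected cells and EC50 in cells infected with wild-type NL4-3. Values are means of at least two experiments.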

[10] = tested on: Human immunodeficiency virus 1; experiment: Fold resistance, ratio of EC50 for HIV-1 harboring NNTRI-resistant reverse transcriptase Y181C mutant infected in human MT4 cells to EC50 for wild type HIV-1 NL4-3 infected in human MT4 cells; format: functional
Method in brief: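 MT-4 cells infected with HIV-1 mutant (K103N or Y181C) or wild-type NL4-3, with drug present. […] Fold resistance is the mutant EC50 divided by the wild-type NL4-3 EC50. EC50 values are means of at least two experiments.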

[11] = tested on: Human immunodeficiency virus 1; experiment: Fold resistance, ratio of EC50 for HIV-1 harboring NNTRI-resistant reverse transcriptase K103N mutant infected in human MT4 cells to EC50 for wild type HIV-1 NL4-3 infected in human MT4 cells; format: functional

SMILES | EC50 [1] | CC50 [2] | EC50 [3] | EC50 [4] | ID50 [5] | EC50 [6] | ID50 [7] | ID50 [8] | selectivity ratio [9] | pID50 [8] | Ratio EC50 [10] | Ratio EC50 [11]
CCc1c(C(C)c2c(F)cccc2Cl)nc(SC(C)CC)[nH]c1=O (racemic) | > 3000 nM | > 3000 nM | 270 nM | > 3000 nM | 2400 nM | > 3000 nM | 400 nM | 8 nM | > 11 | – | – | –
Cc1c([C@H](C)c2c(F)cccc2F)nc(SC2CCCC2)[nH]c1=O | – | – | – | – | – | – | – | – | – | 8.1 | – | –
Cc1c(C(C)c2c(F)cccc2F)nc(SC(C)C)[nH]c1=O (racemic) | – | > 3000 nM | – | – | – | – | – | – | > 3000 | – | – | –
CCCSc1nc(Cc2c(F)cccc2Cl)c(C)c(=O)[nH]1 | 9200 nM | > 76000 nM | 86 nM | > 76000 nM | – | 2300 nM | – | – | > 884 | – | 27 | 107
CCC(c1nc(SC2CCCC2)[nH]c(=O)c1C)c1c(F)cccc1Cl (racemic) | > 3000 nM | > 3000 nM | 580 nM | > 3000 nM | 340 nM | > 3000 nM | 68 nM | 4 nM | > 5 | – | – | –
Cc1c(C(C)c2c(F)cccc2Cl)nc(SC(C)C)[nH]c1=O (racemic) | 140 nM | > 15000 nM | 0.04 nM | 3400 nM | – | 250 nM | – | – | – | – | – | –
O=C1Nc2ccc(Cl)cc2[C@@](C#CC2CC2)(C(F)(F)F)O1 [EFAVIRENZ] | – | > 3000 nM | – | 1970 nM | – | 13 nM | – | – | – | – | – | –
CCC(C)Sc1nc(Cc2c(F)cccc2Cl)cc(=O)[nH]1 (centres undefined) | 25200 nM | > 76000 nM | 160 nM | > 76000 nM | – | 8300 nM | – | – | > 475 | – | 52 | 157
CCc1c(C(C)c2c(F)cccc2F)nc(SC(C)CC)[nH]c1=O (racemic) | > 3000 nM | > 3000 nM | 140 nM | > 3000 nM | 450 nM | > 3000 nM | 110 nM | 11 nM | > 21 | – | – | –
CC(C)Sc1nc(Cc2c(F)cccc2Cl)cc(=O)[nH]1 | 39200 nM | > 80000 nM | 380 nM | > 80000 nM | – | 17800 nM | – | – | > 210 | – | 47 | 103
CCCCSc1nc(Cc2c(F)cccc2Cl)cc(=O)[nH]1 | 29200 nM | > 76000 nM | 290 nM | > 76000 nM | – | 16700 nM | – | – | > 262 | – | 58 | 101
CCCCSc1nc(O)c(C)c(C(C)c2c(F)cccc2F)n1 (racemic) | > 3000 nM | > 3000 nM | 50 nM | > 3000 nM | 450 nM | > 3000 nM | 230 nM | 3 nM | > 60 | – | – | –
CCc1c(C(C)c2c(F)cccc2F)nc(SC(C)C)[nH]c1=O (racemic) | > 3000 nM | > 3000 nM | 89 nM | > 3000 nM | 830 nM | > 3000 nM | 27200 nM | 12 nM | > 34 | – | – | –
CCCCSc1nc(C(C)c2c(F)cccc2Cl)c(CC)c(=O)[nH]1 (racemic) | > 3000 nM | > 3000 nM | 64 nM | > 3000 nM | 2300 nM | > 3000 nM | 330 nM | 22 nM | > 47 | – | – | –
CCCCSc1nc(C(CC)c2c(F)cccc2F)c(C)c(=O)[nH]1 (racemic) | > 3000 nM | > 3000 nM | 23 nM | > 3000 nM | 280 nM | > 3000 nM | 230 nM | 3 nM | > 130 | – | – | –
Cc1c(Cc2c(F)cccc2Cl)nc(SC2CCCC2)[nH]c1=O | > 71000 nM | > 71000 nM | 180 nM | > 71000 nM | – | > 71000 nM | – | – | > 394 | – | – | –
Cc1c(Cc2c(F)cccc2Cl)nc(SC(C)C)[nH]c1=O | 10600 nM | > 76000 nM | 120 nM | > 76000 nM | – | 8400 nM | – | – | > 633 | – | 70 | 88

SMILES | EC50 [1] | CC50 [2] | EC50 [3] | EC50 [4] | ID50 [5] | EC50 [6] | ID50 [7] | ID50 [8] | selectivity ratio [9] | pID50 [8] | Ratio EC50 [10] | Ratio EC50 [11]
CCCCSc1nc(C(CC)c2c(F)cccc2Cl)c(C)c(=O)[nH]1 (racemic) | > 3000 nM | > 3000 nM | 110 nM | > 3000 nM | 1000 nM | > 3000 nM | 260 nM | 3 nM | > 27 | – | – | –
CCc1c(C(C)c2c(F)cccc2Cl)nc(SC2CCCC2)[nH]c1=O (racemic) | > 3000 nM | > 3000 nM | > 3000 nM | > 3000 nM | 1800 nM | > 3000 nM | 530 nM | 24 nM | – | – | – | –
CCCCSc1nc(Cc2c(F)cccc2Cl)c(C)c(=O)[nH]1 | 20000 nM | > 73000 nM | 110 nM | > 73000 nM | – | 2300 nM | – | – | > 664 | – | 21 | 182
Cc1c([C@@H](C)c2c(F)cccc2Cl)nc(SC(C)C)[nH]c1=O | > 36900 nM | > 36900 nM | 220 nM | > 36900 nM | – | > 36900 nM | – | – | – | – | – | –
CCc1c(C(C)c2c(F)cccc2Cl)nc(SC(C)C)[nH]c1=O (racemic) | > 3000 nM | > 3000 nM | 960 nM | > 3000 nM | 2600 nM | > 3000 nM | 1100 nM | 48 nM | > 3 | – | – | –
O=c1cc(Cc2c(F)cccc2Cl)nc(SC2CCCC2)[nH]1 | 42100 nM | > 74000 nM | 150 nM | > 74000 nM | – | 18300 nM | – | – | > 493 | – | 122 | 281
CCCSc1nc(Cc2c(F)cccc2Cl)cc(=O)[nH]1 | 18800 nM | > 80000 nM | 260 nM | > 80000 nM | – | 8200 nM | – | – | > 308 | – | 31 | 72
CCCSc1nc(C(C)c2c(F)cccc2F)c(CC)c(=O)[nH]1 (racemic) | > 3000 nM | > 3000 nM | 240 nM | > 3000 nM | 430 nM | > 3000 nM | 270 nM | 3 nM | > 12 | – | – | –
CCC(C)Sc1nc(C(CC)c2c(F)cccc2Cl)c(C)c(=O)[nH]1 (racemic) | > 3000 nM | > 3000 nM | 54 nM | > 3000 nM | 450 nM | > 3000 nM | 120 nM | 2 nM | > 56 | – | – | –
CCCSc1nc(C(C)c2c(F)cccc2F)c(C)c(=O)[nH]1 (racemic) | > 3000 nM | > 3000 nM | 28 nM | > 3000 nM | 380 nM | > 3000 nM | 230 nM | 1 nM | > 107 | – | – | –
Cc1c([C@H](C)c2c(F)cccc2Cl)nc(SC(C)C)[nH]c1=O | 10 nM | > 23500 nM | 0.03 nM | 350 nM | – | 150 nM | – | – | – | – | – | –
CCC(C)Sc1nc(C(C)c2c(F)cccc2Cl)c(C)c(=O)[nH]1 (racemic) | 320 nM | > 1500 nM | 0.3 nM | > 1500 nM | – | 390 nM | – | – | – | – | – | –
CCC(c1nc(SC(C)C)[nH]c(=O)c1C)c1c(F)cccc1Cl (racemic) | > 3000 nM | > 3000 nM | 84 nM | > 3000 nM | 420 nM | > 3000 nM | 120 nM | 6 nM | > 36 | – | – | –
CCCSc1nc(C(C)c2c(F)cccc2Cl)c(CC)c(=O)[nH]1 (racemic) | > 3000 nM | > 3000 nM | 28 nM | > 3000 nM | 2600 nM | > 3000 nM | 230 nM | 10 nM | > 107 | – | – | –
Cc1ccnc2c1NC(=O)c1cccnc1N2C1CC1 [NEVIRAPINE] | – | > 7000 nM | – | > 7000 nM | – | > 7000 nM | – | – | – | – | – | –
Cc1c([C@@H](C)c2c(F)cccc2F)nc(SC2CCCC2)[nH]c1=O | – | – | – | – | – | – | – | – | – | 6 | – | –
